Experimental data taken from ChEMBL document CHEMBL3526015, “Metabolism of the c-Fos/activator protein-1 inhibitor T-5224 by multiple human UDP-glucuronosyltransferase isoforms” (Drug Metab Dispos, 2011).

Experiments:
[1] = molecular target: T1, UDP-glucuronosyltransferase 1A8 (Homo sapiens, UniProt Q9HAW9); assay: Drug level assessed as human UGT1A8-mediated compound formation from 5 to 50 uM T-5224 after 60 mins in presence of UDP-glucuronic acid using 0.05 to 0.2 mg/ml by HPLC method; assay type: ADME; details: recombinant enzyme, 1 h
T1 sequence (Q9HAW9 whole entry): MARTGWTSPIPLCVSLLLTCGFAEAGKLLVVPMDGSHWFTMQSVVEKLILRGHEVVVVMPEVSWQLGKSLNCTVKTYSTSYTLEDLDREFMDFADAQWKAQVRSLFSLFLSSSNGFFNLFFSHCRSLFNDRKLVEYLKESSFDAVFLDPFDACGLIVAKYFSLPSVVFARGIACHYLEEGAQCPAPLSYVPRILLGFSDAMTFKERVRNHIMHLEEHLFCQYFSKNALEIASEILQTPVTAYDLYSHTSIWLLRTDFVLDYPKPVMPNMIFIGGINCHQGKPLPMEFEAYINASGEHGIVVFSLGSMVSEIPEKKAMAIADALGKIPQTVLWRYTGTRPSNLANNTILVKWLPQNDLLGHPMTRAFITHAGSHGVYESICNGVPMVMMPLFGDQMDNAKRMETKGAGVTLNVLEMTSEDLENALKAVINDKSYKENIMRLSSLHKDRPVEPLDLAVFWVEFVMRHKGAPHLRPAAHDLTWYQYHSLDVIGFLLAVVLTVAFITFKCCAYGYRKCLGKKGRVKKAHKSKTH
In short: (§1)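 Recombinant human UGT microsomes from baculovirus-infected insect cells, 0.1 mg protein/mL, in 50 mM Tris-HCl pH 7.5, 8 mM MgCl2, alamethicin. T-5224 in DMSO (2% v/v final). Preincubated 5 min at 37°C, started with 2 mM UDPGA, run 60 min at 37°C and stopped with acetonitrile. Glucuronides resolved by C18 HPLC with UV at 290 nm. Linearity was checked at 0.05–0.2 mg/mL protein and 10–60 min.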

[2] = molecular target: T2, UDP-glucuronosyltransferase 1A1 (Homo sapiens, UniProt P22309); assay: Drug level assessed as human UGT1A1-mediated compound formation from 5 to 50 uM T-5224 after 60 mins in presence of UDP-glucuronic acid using 0.05 to 0.2 mg/ml by HPLC method; assay type: ADME; details: recombinant enzyme, 1 h; in short: as §1
T2 sequence (P22309 whole entry): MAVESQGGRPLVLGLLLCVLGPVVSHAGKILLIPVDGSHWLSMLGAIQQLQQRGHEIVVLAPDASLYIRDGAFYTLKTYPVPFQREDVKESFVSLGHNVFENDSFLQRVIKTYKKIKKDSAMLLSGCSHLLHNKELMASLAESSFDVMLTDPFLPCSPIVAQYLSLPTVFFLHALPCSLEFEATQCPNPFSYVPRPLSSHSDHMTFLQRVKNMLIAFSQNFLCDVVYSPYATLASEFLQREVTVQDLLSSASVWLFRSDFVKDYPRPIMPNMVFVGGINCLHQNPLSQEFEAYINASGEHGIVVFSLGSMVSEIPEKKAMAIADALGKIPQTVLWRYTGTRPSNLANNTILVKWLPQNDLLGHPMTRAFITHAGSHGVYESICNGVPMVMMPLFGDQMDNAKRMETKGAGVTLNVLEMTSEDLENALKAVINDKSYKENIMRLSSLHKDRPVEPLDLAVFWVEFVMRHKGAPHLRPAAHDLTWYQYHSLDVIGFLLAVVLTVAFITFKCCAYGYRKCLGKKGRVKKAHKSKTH

[3] = molecular target: T2, UDP-glucuronosyltransferase 1A1; assay: Drug level assessed as human UGT1A1-mediated compound formation from 5 to 50 uM T-5224 after 10 to 60 mins in presence of UDP-glucuronic acid by HPLC method; assay type: ADME; details: recombinant enzyme; in short: as §1
[4] = molecular target: T3, UDP-glucuronosyltransferase 1A3 (Homo sapiens, UniProt P35503); assay: Drug level assessed as human UGT1A3-mediated compound formation from 5 to 50 uM T-5224 after 60 mins in presence of UDP-glucuronic acid using 0.05 to 0.2 mg/ml by HPLC method; assay type: ADME; details: recombinant enzyme, 1 h; in short: as §1
T3 sequence (P35503 whole entry): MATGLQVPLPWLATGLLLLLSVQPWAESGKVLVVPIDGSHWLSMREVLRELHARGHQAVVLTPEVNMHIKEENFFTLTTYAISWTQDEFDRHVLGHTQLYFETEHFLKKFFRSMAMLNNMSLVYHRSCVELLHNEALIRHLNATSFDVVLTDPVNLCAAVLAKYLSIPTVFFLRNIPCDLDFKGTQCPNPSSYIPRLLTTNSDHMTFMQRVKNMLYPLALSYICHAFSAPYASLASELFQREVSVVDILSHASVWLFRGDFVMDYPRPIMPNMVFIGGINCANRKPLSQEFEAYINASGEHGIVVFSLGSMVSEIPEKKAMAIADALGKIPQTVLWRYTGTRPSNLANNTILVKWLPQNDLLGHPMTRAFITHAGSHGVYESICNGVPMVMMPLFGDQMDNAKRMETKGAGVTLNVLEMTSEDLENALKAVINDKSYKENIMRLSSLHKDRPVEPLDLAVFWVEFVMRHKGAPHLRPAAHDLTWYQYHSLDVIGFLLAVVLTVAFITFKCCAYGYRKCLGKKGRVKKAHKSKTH

Liver microsome [5] = assay: Drug level in pooled human liver microsomes treated with T-5224 assessed as compound formation in presence of UDPGA by LC-MS/MS method; assay type: ADME
[6] = Drug level in pooled human intestinal microsomes treated with 10 uM T-5224 assessed as compound formation after 5 to 30 mins by HPLC method; assay type: ADME, Intestine, Microsome
In short: (§2)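 Pooled human liver microsomes at 0.5 mg protein/mL, or pooled intestinal microsomes at 0.25 mg/mL, in 50 mM Tris-HCl pH 7.5, 8 mM MgCl2, alamethicin, with 2 mM UDPGA. T-5224 at 10 μM, 10 min at 37°C after 5 min preincubation; stopped with acetonitrile. HPLC with UV at 290 nm. Linearity was tested over 0.1–1.0 mg/mL protein and 5–30 min.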

Liver microsome [7] = assay: Drug level in pooled human liver microsomes treated with 10 uM T-5224 assessed as compound formation after 10 mins using 0.1 to 1.0 mg/ml microsomal protein content by HPLC method; assay type: ADME; in short: as §2
[8] = molecular target: T3, UDP-glucuronosyltransferase 1A3; assay: Drug level assessed as human UGT1A3-mediated compound formation from 5 to 50 uM T-5224 after 60 mins in presence of UDP-glucuronic acid by HPLC method; assay type: ADME; details: recombinant enzyme, 1 h; in short: as §1
[9] = Drug level in pooled human intestinal microsomes treated with 10 uM T-5224 assessed as compound formation after 10 mins by HPLC method; assay type: ADME, Intestine, Microsome; in short: as §2
Liver microsome [10] = assay: Drug level in pooled human liver microsomes treated with 10 uM T-5224 assessed as compound formation after 5 to 30 mins by HPLC method; assay type: ADME; in short: as §2
[11] = molecular target: T3, UDP-glucuronosyltransferase 1A3; assay: Drug level assessed as human UGT1A3-mediated compound formation from 5 to 50 uM T-5224 after 10 to 60 mins in presence of UDP-glucuronic acid by HPLC method; assay type: ADME; details: recombinant enzyme; in short: as §1
[12] = molecular target: T1, UDP-glucuronosyltransferase 1A8; assay: Drug level assessed as human UGT1A8-mediated compound formation from 5 to 50 uM T-5224 after 60 mins in presence of UDP-glucuronic acid by HPLC method; assay type: ADME; details: recombinant enzyme, 1 h; in short: as §1
[13] = molecular target: T1, UDP-glucuronosyltransferase 1A8; assay: Drug level assessed as human UGT1A8-mediated compound formation from 5 to 50 uM T-5224 after 10 to 60 mins in presence of UDP-glucuronic acid by HPLC method; assay type: ADME; details: recombinant enzyme; in short: as §1
[14] = molecular target: T2, UDP-glucuronosyltransferase 1A1; assay: Drug level assessed as human UGT1A1-mediated compound formation from 5 to 50 uM T-5224 after 60 mins in presence of UDP-glucuronic acid by HPLC method; assay type: ADME; details: recombinant enzyme, 1 h; in short: as §1
[15] = Drug level in pooled human intestinal microsomes treated with 10 uM T-5224 assessed as compound formation after 10 mins using 0.1 to 1.0 mg/ml microsomal protein content by HPLC method; assay type: ADME, Intestine, Microsome; in short: as §2
Liver microsome [16] = assay: Drug level in pooled human liver microsomes treated with 10 uM T-5224 assessed as compound formation after 10 mins by HPLC method; assay type: ADME; in short: as §2

O=C(O)CCc1cc(C(=O)c2ccc(OC3CCCC3)cc2O)ccc1OCc1ccc2c(O[C@@H]3O[C@H](C(=O)O)[C@@H](O)[C@H](O)[C@H]3O)noc2c1
Drug metabolism [1]: Dose-dependent effect
Drug metabolism [2]: Dose-dependent effect
Drug metabolism [3]: Dose-dependent effect
Drug metabolism [4]: Dose-dependent effect
Drug metabolism (Liver microsome [5]): metabolite_detected
Drug metabolism [6]: Dose-dependent effect
Drug metabolism (Liver microsome [7]): Dose-dependent effect
Drug metabolism [8]: metabolite_detected
Drug metabolism [9]: metabolite_detected
Drug metabolism (Liver microsome [10]): Dose-dependent effect
Drug metabolism [11]: Dose-dependent effect
Drug metabolism [12]: metabolite_detected
Drug metabolism [13]: Dose-dependent effect
Drug metabolism [14]: metabolite_detected
Drug metabolism [15]: Dose-dependent effect
Drug metabolism (Liver microsome [16]): metabolite_detected
